Assay results reported in ChEMBL document CHEMBL1681637, “Synthesis and antitubercular activity of monocyclic nitroimidazoles: insights from econazole” (Bioorg Med Chem Lett, 2011).
Values after ≈ are worked out from the molar mass of the structure shown.

Assays:
[1] = system: Mycobacterium tuberculosis; experiment: Antitubercular activity against multidrug-resistant Mycobacterium tuberculosis H37Rv after 7 days by alamar blue assay; assay type: functional; settings: 168 h
[2] = system: Mycobacterium tuberculosis; experiment: Antitubercular activity against multidrug-resistant Mycobacterium tuberculosis H37Rv under anaerobic condition after 7 days by GFP reporter gene assay; assay type: functional; settings: 168 h
Method in brief: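 GFP-expressing Mtb H37Rv, made non-replicating by the Wayne hypoxia model, was added to 2-fold DMSO serial compound dilutions inside an anaerobic chamber. Plates were held at 37 °C for 7 days under anaerobiosis, then diluted 10-fold into fresh medium and outgrown for 2 days. Fluorescence was read at ex 485/em 520 nm. MIC was the lowest concentration giving 80% fluorescence inhibition versus bacteria-only wells.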

| SMILES | MIC [1] [µg/mL] | MIC [2] [µg/mL] |
| --- | --- | --- |
| CSc1nc([N+](=O)[O-])cn1CC(OCc1cc(F)cc(F)c1)c1ccc(Cl)cc1Cl (racemic) | > 256 |  |
| O=[N+]([O-])c1cn(CC(OCc2ccc(F)cc2)c2ccc(F)cc2F)cn1 (racemic) | > 256 |  |
| COc1nc([N+](=O)[O-])cn1CC(O)c1ccc([N+](=O)[O-])cc1 (racemic) | 16 (≈ 51.9 µM) |  |
| O=[N+]([O-])c1cn(CC(OCc2ccc(Cl)cc2)c2ccc(F)cc2F)cn1 (racemic) | > 256 |  |
| Cc1nc([N+](=O)[O-])cn1CC(O)c1ccc(Cl)cc1Cl (racemic) | > 256 |  |
| O=[N+]([O-])c1cn(CC(OCc2cc(F)cc(F)c2)c2ccc(Cl)cc2Cl)c(Br)n1 (racemic) | > 256 |  |
| COc1nc([N+](=O)[O-])cn1CC(O)c1ccc(F)cc1F (racemic) | 4 (≈ 13.4 µM) | 4 (≈ 13.4 µM) |
| O=[N+]([O-])c1cn2c(n1)OC[C@@H](OCc1ccc(OC(F)(F)F)cc1)C2 [PRETOMANID] | 0.13 (≈ 0.362 µM) | 2 (≈ 5.57 µM) |
| O=[N+]([O-])c1cn(CC(OCc2ccc(F)cc2F)c2ccc(Cl)cc2Cl)cn1 (racemic) | > 256 |  |
| O=[N+]([O-])c1cn(CC(O)c2ccc(-c3ccccc3)cc2)c(Br)n1 (racemic) | > 256 |  |
| COc1nc([N+](=O)[O-])cn1CC(O)c1ccc(C)cc1C (racemic) | 16 (≈ 54.9 µM) |  |
| O=[N+]([O-])c1cn(CC(OCc2ccc(Cl)cc2)c2ccc(F)cc2F)c(Br)n1 (racemic) | > 256 |  |
| O=[N+]([O-])c1cn(CC(OCc2ccc(Cl)cc2)c2ccc(Cl)cc2Cl)cn1 (racemic) | > 256 |  |
| COc1nc([N+](=O)[O-])cn1CC(OCc1ccc(F)cc1)c1ccc(Cl)cc1Cl (racemic) | > 256 |  |
| COc1nc([N+](=O)[O-])cn1CC(OCc1ccc(OC(F)(F)F)cc1)c1ccc(F)cc1F (racemic) | > 256 |  |
| CSc1nc([N+](=O)[O-])cn1CC(OCc1ccc(F)cc1)c1ccc(Cl)cc1Cl (racemic) | > 256 |  |
| COc1nc([N+](=O)[O-])cn1CC(O)c1ccc(Cl)cc1Cl (racemic) | 0.5 (≈ 1.51 µM) | 4 (≈ 12 µM) |
| O=[N+]([O-])c1cn(CC(O)c2ccccc2)c(Br)n1 (racemic) | 32 (≈ 103 µM) |  |
| O=[N+]([O-])c1cn(CC(OCc2ccc(F)cc2)c2ccc(Cl)cc2Cl)c(Br)n1 (racemic) | > 256 |  |
| O=[N+]([O-])c1cn(CC(O)c2ccc(F)cc2F)c(Br)n1 (racemic) | 64 (≈ 184 µM) |  |
| O=[N+]([O-])c1cn(CC(OCc2ccc(OC(F)(F)F)cc2)c2ccc(Cl)cc2Cl)cn1 (racemic) | > 256 |  |
| COc1nc([N+](=O)[O-])cn1CC(O)c1ccc(F)cc1 (racemic) | 16 (≈ 56.9 µM) |  |
| COc1nc([N+](=O)[O-])cn1CC(OCc1cc(F)cc(F)c1)c1ccc(Cl)cc1Cl (racemic) | > 256 |  |
| O=[N+]([O-])c1cn(CC(OCc2cc(F)ccc2F)c2ccc(Cl)cc2Cl)cn1 (racemic) | > 256 |  |
| O=[N+]([O-])c1cn(CC(OCc2ccc(Cl)cc2)c2ccc(Cl)cc2Cl)c(Br)n1 (racemic) | > 256 |  |

| SMILES | MIC [1] [µg/mL] | MIC [2] [µg/mL] |
| --- | --- | --- |
| COc1nc([N+](=O)[O-])cn1CC(O)c1ccccc1 (racemic) | 8 (≈ 30.4 µM) |  |
| O=[N+]([O-])c1cn(CC(OCc2cc(F)cc(F)c2)c2ccc(F)cc2F)cn1 (racemic) | > 256 |  |
| COc1nc([N+](=O)[O-])cn1CC(O)c1ccc(-c2ccccc2)cc1 (racemic) | 0.5 (≈ 1.47 µM) | 1 (≈ 2.95 µM) |
| COc1nc([N+](=O)[O-])cn1CC(OCc1ccc(OC(F)(F)F)cc1)c1ccc(Cl)cc1Cl (racemic) | > 256 |  |
| O=[N+]([O-])c1cn(CC(O)c2ccc(F)cc2F)cn1 (racemic) | 256 (≈ 951 µM) |  |
| O=[N+]([O-])c1ccc(C(O)Cn2cc([N+](=O)[O-])nc2Br)cc1 (racemic) | 64 (≈ 179 µM) |  |
| O=[N+]([O-])c1cn(CC(O)c2ccc(F)cc2)c(Br)n1 (racemic) | 128 (≈ 388 µM) |  |
| COc1nc([N+](=O)[O-])cn1CC(OCc1ccc(Cl)cc1)c1ccc(F)cc1F (racemic) | > 16 |  |
| O=[N+]([O-])c1cn(CC(OCc2ccc(OC(F)(F)F)cc2)c2ccc(F)cc2F)cn1 (racemic) | > 256 |  |
| Clc1ccc(COC(Cn2ccnc2)c2ccc(Cl)cc2Cl)cc1 (stereo not given) [ECONAZOLE] | 16 (≈ 41.9 µM) |  |
| COc1nc([N+](=O)[O-])cn1CC(OCc1ccc(Cl)cc1)c1ccc(Cl)cc1Cl (racemic) | > 256 |  |
| O=[N+]([O-])c1cn(CC(OCc2ccc(F)cc2)c2ccc(Cl)cc2Cl)cn1 (racemic) | > 256 |  |
| COc1nc([N+](=O)[O-])cn1CC(OCc1ccc(F)cc1)c1ccc(F)cc1F (racemic) | > 32 |  |
| O=[N+]([O-])c1cn(CC(O)c2ccc(Cl)cc2Cl)cn1 (racemic) | 32 (≈ 106 µM) |  |
| CSc1nc([N+](=O)[O-])cn1CC(OCc1ccc(Cl)cc1)c1ccc(F)cc1F (racemic) | > 256 |  |
| O=[N+]([O-])c1cn(CC(OCc2ccccc2F)c2ccc(Cl)cc2Cl)c(Br)n1 (racemic) | > 256 |  |
| O=[N+]([O-])c1cn(CC(OCc2cc(F)cc(F)c2)c2ccc(Cl)cc2Cl)cn1 (racemic) | > 256 |  |
| COc1nc([N+](=O)[O-])cn1CC(O)c1ccc(Cl)cc1 (racemic) | 16 (≈ 53.7 µM) |  |
| O=[N+]([O-])c1cn(CC(OCc2ccccc2F)c2ccc(Cl)cc2Cl)cn1 (racemic) | > 256 |  |
| O=[N+]([O-])c1cn(CC(O)c2ccc(Cl)cc2Cl)c(Br)n1 (racemic) | 2 (≈ 5.25 µM) | 8 (≈ 21 µM) |
| O=[N+]([O-])c1cn(CC(O)c2ccc(Cl)cc2)c(Br)n1 (racemic) | 64 (≈ 185 µM) |  |
| Cc1nc([N+](=O)[O-])cn1CC(OCc1ccc(Cl)cc1)c1ccc(Cl)cc1Cl (racemic) | > 256 |  |
| CSc1nc([N+](=O)[O-])cn1CC(OCc1ccc(Cl)cc1)c1ccc(Cl)cc1Cl (racemic) | > 256 |  |
| CSc1nc([N+](=O)[O-])cn1CC(O)c1ccc(Cl)cc1Cl (racemic) | 16 (≈ 45.9 µM) |  |
| Cc1ccc(C(O)Cn2cc([N+](=O)[O-])nc2Br)c(C)c1 (racemic) | 128 (≈ 376 µM) |  |
